Results from paper PMC5928873 (Theranostics, 2018).
Where two headings read alike, the source gives them in different places.

Experiments:
[1] = tested on: HT-29 colon cancer xenografts; assay: Tumor growth assay, HT-29 xenograft; assay type: in vivo, BALB/c nude mice; conditions: dosing from day 7, sacrificed day 28, n = 6
Method in brief: (§1)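 Female BALB/c nude mice, 4–5 weeks old and housed SPF, were implanted s.c. in the right flank with BGC-823 or HT-29 cells. At 100 mm3 tumours, mice were randomised into 7 groups. Arms were PBS, reference agents (80 mg/kg/7d; 5 mg/kg/7d) and test peptides at 5 mg/kg daily or every 4 days. Body weight and tumour volume were tracked; tumours were weighed at sacrifice; n = 6, mean ± SD.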

[2] = tested on: BGC-823 gastric cancer xenografts; assay: Tumor growth assay, BGC-823 xenograft; assay type: in vivo, BALB/c nude mice; conditions: dosing from day 7, sacrificed day 28, n = 6
Method in brief: as §1

[3] = tested on: zebrafish embryo subintestinal vessels (SIVs); assay: Zebrafish angiogenesis model; assay type: in vivo; conditions: yolk sac microinjection at 2 dpf, read at 3 dpf, 10 zebrafish per group analysed
Method in brief: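 Transgenic zebrafish received test peptide by yolk-sac microinjection at 2 dpf, 30 embryos per group, with a positive control included. After a further 24 h, 10 embryos per group were randomly chosen. Fluorescent subintestinal vessels were imaged and SIV area was quantified by image analysis (mean ± SD, three to four independent experiments).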

[4] = in humans; cited from earlier work
[5] = in rats; cited from earlier work
[6] = in rabbits, estimated; cited from earlier work
[7] = in mice; cited from earlier work

For “Avastin: recombinant humanized monoclonal IgG1 antibody against VEGF-A”, the “inhibition rate on HT-29 xenograft” value ([1]; 5 mg/kg/7d) was 77.91%, the “inhibition rate on BGC-823 xenografts” value ([2]; 5 mg/kg/7d) was 79.54% and the “angiogenesis of SIV plexus in zebrafish embryos (SIV area)” value [3] was “inhibited the angiogenesis of SIV plexus”.

For `O=P1(N(CCCl)CCCl)NCCCO1` (stereo not drawn) [CTX, Cyclophosphamide], the “inhibition rate on HT-29 xenograft” value ([1]; 80 mg/kg/7d, positive group) was 78.02% and the “inhibition rate on BGC-823 xenografts” value ([2]; 80 mg/kg/7d, positive group) was 65.9%.

In the case of Albumin, the half-life [4] is listed as 456 h, the half-life [5] is listed as 45.6 h and the half-life [6] is listed as 133 h. The half-life [7] was 24 h.
